Series [1] has as its target T1, Cytochrome P450 2C9 (Homo sapiens, UniProt P11712). Description: Induction of CYP450 2C9. It is filed as ADME.
The target in series [2] is T2, RNA-directed RNA polymerase (Hepacivirus hominis, UniProt O39930). Description: Inhibition of HCV 1b BK six His-tagged C-terminal truncated 544 amino acid NS5B RNA dependent RNA polymerase. Also on record: species or system Hepatitis C virus subtype 1b. Summed up:
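HCV genotype 1b (BK) NS5B lacking 47 C-terminal residues, His6-tagged, E. coli-expressed; 7 nM enzyme with 5 µg HCV 3′X RNA template-primer, 50 µM each ATP/GTP/CTP, 2 µM UTP plus [3H]-UTP; pH 7.5 Tris, 5 mM MgCl2. Compounds in DMSO (5% final). 60 min at 25 °C; TCA-precipitable radioactivity read. Triplicate, mean of three experiments.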

Series [3] deals with Huh-5-2. As to the kind of experiment: Viability of Huh5-2 cells by MTT assay. It is filed as functional. As to conditions: Homo sapiens; call rule not given here. For orientation: Tetrazolium assays rely on reduction of a dye to a coloured formazan, in cell work by metabolically active cells.
A short description of series [4]: Therapeutic index, CC50 for viability of Huh5-2 cells/EC50 for inhibition of HCV subgenomic RNA replication. Type of series: cell-based, Huh-5-2. Conditions: human, read-out: Ratio CC50/EC50.
The nature of series [5]: Plasma concentration in rat at 30 mg/kg, po after 1 hr. Type of series: ADME, organism-based. Further details: dose 30 mg/kg, route oral. The procedure, abridged:
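Rats dosed orally at 30 mg/kg; plasma sampled at 1 and 2 h; n = 2 or 3.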

The target in series [6] is Human immunodeficiency virus type 1 reverse transcriptase (Human immunodeficiency virus 1, UniProt Q72547). Description: Inhibition of HIV reverse transcriptase.
The target in series [7] is T1, Cytochrome P450 2C9. Description: Inhibition of CYP450 2C9. Type of series: ADME.
The target in series [8] is T3, Cytochrome P450 3A4 (Homo sapiens, UniProt P08684). As to the kind of experiment: Inhibition of CYP450 3A4. Type of series: ADME.
T3 sequence (P08684 whole entry): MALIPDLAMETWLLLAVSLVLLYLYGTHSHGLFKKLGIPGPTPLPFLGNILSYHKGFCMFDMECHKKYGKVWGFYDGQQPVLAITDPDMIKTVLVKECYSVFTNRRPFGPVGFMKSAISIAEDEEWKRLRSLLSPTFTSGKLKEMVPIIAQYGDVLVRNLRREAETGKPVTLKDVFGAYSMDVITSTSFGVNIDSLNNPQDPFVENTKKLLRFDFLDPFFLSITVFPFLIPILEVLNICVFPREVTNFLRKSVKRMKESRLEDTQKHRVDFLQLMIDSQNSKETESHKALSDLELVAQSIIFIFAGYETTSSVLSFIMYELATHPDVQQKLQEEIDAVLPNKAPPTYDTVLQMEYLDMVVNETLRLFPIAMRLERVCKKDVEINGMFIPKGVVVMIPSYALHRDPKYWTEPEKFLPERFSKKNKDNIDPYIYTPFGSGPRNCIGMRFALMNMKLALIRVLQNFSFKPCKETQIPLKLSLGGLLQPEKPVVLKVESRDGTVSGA
Series [9] deals with Rattus norvegicus. Description: Toxicity in rat up to 300 mg/kg/day after 4 weeks. Type of series: organism-based. Conditions: in vivo, 672 h.
Series [10] has as its target T2, RNA-directed RNA polymerase. As to the kind of experiment: Inhibition of HCV 2a NS5B RNA dependent RNA polymerase. Further details: species or system Hepatitis C virus subtype 2a. Summed up: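 IC50 from the mean of four independent experiments; standard deviations within 30% of the mean.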
Series [11] addresses DNA polymerase beta (Homo sapiens, UniProt P06746). Description: Inhibition of DNA polymerase beta.
Series [12] addresses T4, DNA polymerase subunit gamma-1 (Homo sapiens, UniProt P54098).
T4 sequence (P54098 whole entry): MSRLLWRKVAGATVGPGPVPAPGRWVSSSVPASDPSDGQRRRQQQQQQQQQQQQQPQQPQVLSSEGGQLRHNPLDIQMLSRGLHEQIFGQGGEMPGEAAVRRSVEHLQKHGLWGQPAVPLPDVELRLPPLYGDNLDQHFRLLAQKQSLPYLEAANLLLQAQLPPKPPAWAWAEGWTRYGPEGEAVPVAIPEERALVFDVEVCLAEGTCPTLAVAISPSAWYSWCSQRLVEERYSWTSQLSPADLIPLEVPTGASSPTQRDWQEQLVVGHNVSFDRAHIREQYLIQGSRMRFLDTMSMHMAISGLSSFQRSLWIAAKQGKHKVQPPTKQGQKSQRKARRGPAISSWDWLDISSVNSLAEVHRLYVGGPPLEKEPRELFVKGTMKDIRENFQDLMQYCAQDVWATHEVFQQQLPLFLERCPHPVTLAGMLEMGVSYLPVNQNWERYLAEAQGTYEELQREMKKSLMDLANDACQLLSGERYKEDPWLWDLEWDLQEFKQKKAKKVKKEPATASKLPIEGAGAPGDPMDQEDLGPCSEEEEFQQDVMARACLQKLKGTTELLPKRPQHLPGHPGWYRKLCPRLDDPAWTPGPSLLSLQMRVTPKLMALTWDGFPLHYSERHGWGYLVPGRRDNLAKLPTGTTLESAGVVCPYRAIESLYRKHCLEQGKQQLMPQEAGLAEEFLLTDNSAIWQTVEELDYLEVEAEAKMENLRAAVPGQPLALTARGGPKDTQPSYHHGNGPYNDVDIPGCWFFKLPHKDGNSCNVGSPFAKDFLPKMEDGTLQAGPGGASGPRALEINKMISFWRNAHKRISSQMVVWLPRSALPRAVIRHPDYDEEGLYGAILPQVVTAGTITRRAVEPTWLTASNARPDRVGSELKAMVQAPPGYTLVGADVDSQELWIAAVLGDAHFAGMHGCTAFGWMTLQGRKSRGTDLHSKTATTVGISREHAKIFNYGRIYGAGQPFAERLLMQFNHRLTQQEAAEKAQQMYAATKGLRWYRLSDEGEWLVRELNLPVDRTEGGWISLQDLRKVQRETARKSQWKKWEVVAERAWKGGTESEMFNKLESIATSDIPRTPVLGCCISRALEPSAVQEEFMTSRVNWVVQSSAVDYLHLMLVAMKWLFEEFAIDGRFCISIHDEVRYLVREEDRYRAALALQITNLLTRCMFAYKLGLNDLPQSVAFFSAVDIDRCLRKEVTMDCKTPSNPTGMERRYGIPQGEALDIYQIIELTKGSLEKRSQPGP
As to the kind of experiment: Inhibition of DNA polymerase gamma.

Series [13] addresses T3, Cytochrome P450 3A4. As to the kind of experiment: Induction of CYP450 3A4. Type of series: ADME.

pIC50: −log10 of the molar value.

T1 sequence (P11712 whole entry, the tested form may be a part): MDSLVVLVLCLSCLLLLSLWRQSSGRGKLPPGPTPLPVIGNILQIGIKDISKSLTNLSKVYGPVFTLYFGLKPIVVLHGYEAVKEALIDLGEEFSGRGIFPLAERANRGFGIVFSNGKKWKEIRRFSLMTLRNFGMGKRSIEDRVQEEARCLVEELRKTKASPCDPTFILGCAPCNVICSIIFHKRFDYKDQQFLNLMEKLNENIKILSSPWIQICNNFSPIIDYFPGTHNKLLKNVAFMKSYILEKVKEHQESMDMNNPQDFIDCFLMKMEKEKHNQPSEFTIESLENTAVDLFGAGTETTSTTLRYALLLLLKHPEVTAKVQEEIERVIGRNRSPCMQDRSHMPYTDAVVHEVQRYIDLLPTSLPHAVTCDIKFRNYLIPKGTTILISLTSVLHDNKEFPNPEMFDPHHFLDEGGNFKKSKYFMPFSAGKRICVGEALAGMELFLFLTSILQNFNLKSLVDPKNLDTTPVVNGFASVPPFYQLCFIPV
T2 sequence (O39930 whole entry, the tested form may be a part): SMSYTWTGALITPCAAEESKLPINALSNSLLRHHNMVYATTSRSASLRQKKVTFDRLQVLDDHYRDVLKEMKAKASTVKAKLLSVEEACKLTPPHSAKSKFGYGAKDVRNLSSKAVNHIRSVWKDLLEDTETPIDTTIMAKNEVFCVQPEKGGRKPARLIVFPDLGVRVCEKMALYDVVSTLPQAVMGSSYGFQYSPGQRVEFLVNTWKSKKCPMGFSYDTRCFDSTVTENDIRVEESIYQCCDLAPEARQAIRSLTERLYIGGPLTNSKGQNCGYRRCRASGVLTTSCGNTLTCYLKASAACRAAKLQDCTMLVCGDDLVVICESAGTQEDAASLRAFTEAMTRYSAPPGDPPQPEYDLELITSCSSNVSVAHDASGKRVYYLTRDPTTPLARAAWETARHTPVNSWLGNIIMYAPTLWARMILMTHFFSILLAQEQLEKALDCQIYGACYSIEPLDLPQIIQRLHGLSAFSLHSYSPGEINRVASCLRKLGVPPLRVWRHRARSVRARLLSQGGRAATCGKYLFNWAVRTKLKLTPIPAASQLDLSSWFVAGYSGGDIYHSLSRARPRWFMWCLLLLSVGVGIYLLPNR

`O=C(O)c1ccc2c(c1)nc(-c1ccc(OCc3cc(N4CCCC4=O)ccc3-c3ccc(Cl)cc3)cc1F)n2C1CCCCC1`: the Activity result is “Not Active” in series [1], “Non-toxic” in [9] and “Not Active” in series [13]. The pIC50 in [2] is 7.77; in [6], less than 5.00; in series [10] it was 5.19; in series [11], less than 5.00; in series [12] it was less than 5.00. The half-maximal cytotoxic concentration (CC50) in series [3] came out at 25 µM. Besides, the selectivity ratio in [4] is 78. For the same compound, the concentration at 1 h in series [5] came to 4 µM. Moreover, the Inhibition result in series [7] and in [8] was “Not Active” each time.

As a reminder, the pIC50 is the negative decadic logarithm of the IC50, by convention in mol/L. Read a high pIC50 as a small IC50. What is called CC50 is the concentration that lowers cell viability or growth by half. Read a low CC50 as harm at low concentration.

The record behind these values is ChEMBL document CHEMBL1138950, “Benzimidazole derivatives bearing substituted biphenyls as hepatitis C virus NS5B RNA-dependent RNA polymerase inhibitors: structure-activity relationship studies and identification of a potent and highly selective inhibitor JTK-109” (J Med Chem, 2006).
